In ChEMBL document CHEMBL1250546, “Synthesis of non-purine analogs of 6-aryl-9-benzylpurines, and their antimycobacterial activities. Compounds modified in the imidazole ring” (Bioorg Med Chem, 2010):
In brackets after ≈: the same amount, converted by molar mass.

Experiments:
Escherichia coli = assay: Antibacterial activity against Escherichia coli; format: functional
Vero = assay: Cytotoxicity against african green monkey Vero cells; format: cell-based; details: Chlorocebus sabaeus
In short: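 Mammalian-cell toxicity was measured in VERO cells and expressed as EC₅₀.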

[1] = Selectivity index, ratio of EC50 for african green monkey Vero cells to MIC for Mycobacterium tuberculosis H37Rv ATCC 27294; format: functional
Staphylococcus aureus = assay: Antibacterial activity against Staphylococcus aureus; format: functional
[2] = system: Mycobacterium tuberculosis; assay: Antibacterial activity against Mycobacterium tuberculosis H37Rv ATCC 27294 after 7 days by microplate alamar blue assay; format: functional; details: H37Rv ATCC 27294, 168 h
In short: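 Microplate alamar blue assay in 7H12 medium against M. tuberculosis H37Rv ATCC 27294 and against rifampicin-, isoniazid-, streptomycin- and kanamycin-resistant Mtb strains. Bacteria were incubated with test samples for 7 days, then fluorescence was read. MIC is the lowest concentration giving at least a 90% fluorescence reduction relative to untreated controls.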

[3] = system: Mycobacterium tuberculosis; assay: Antibacterial activity against Mycobacterium tuberculosis; format: functional

COc1ccc(Cn2nnc3c(-c4ccco4)ncnc32)cc1
MIC (Escherichia coli): > 90 µg/mL
EC50 (Vero): > 130 µM
Selectivity Index [1]: >54
MIC (Staphylococcus aureus): > 32 µg/mL
MIC [2]: 2.4 µM (≈ 0.738 µg/mL)

COc1ccc(Cn2ncc3c(-c4ccco4)ncnc32)cc1
MIC (Escherichia coli): > 90 µg/mL
EC50 (Vero): > 327 µM
Selectivity Index [1]: >91
MIC (Staphylococcus aureus): > 32 µg/mL
MIC [2]: 3.6 µM (≈ 1.1 µg/mL)

COc1ccc(Cn2ccc3c(-c4ccco4)ncnc32)cc1
MIC (Escherichia coli): > 90 µg/mL
EC50 (Vero): > 131 µM
Selectivity Index [1]: >756
MIC (Staphylococcus aureus): > 32 µg/mL
MIC [2]: 0.16 µM (≈ 0.0489 µg/mL)

COc1ccc(Cn2ccc3c(-c4cccs4)ncnc32)cc1
EC50 (Vero): 40 µM
Selectivity Index [1]: 114
MIC [2]: 0.35 µM (≈ 0.112 µg/mL)

COc1ccc(Cn2ccc3c(-c4ccco4)nc(Cl)nc32)cc1
MIC (Escherichia coli): > 90 µg/mL
EC50 (Vero): 85 µM
Selectivity Index [1]: 1063
MIC (Staphylococcus aureus): > 32 µg/mL
MIC [2]: 0.08 µM (≈ 0.0272 µg/mL)

COc1ccc(Cn2ccc3c(-c4cccs4)nc(Cl)nc32)cc1
EC50 (Vero): 76 µM
Selectivity Index [1]: 691
MIC [2]: 0.11 µM (≈ 0.0391 µg/mL)

COc1ccc(Cn2ccc3c(-c4ccco4)nc(OC)nc32)cc1
EC50 (Vero): 45 µM
Selectivity Index [1]: 205
MIC [2]: 0.22 µM (≈ 0.0738 µg/mL)

COc1ccc(C(=O)c2cn(C)c3c(-c4ccco4)ncnc23)cc1
MIC (Escherichia coli): > 90 µg/mL
MIC (Staphylococcus aureus): > 32 µg/mL
MIC [2]: 192 µM (≈ 64 µg/mL)

COc1ccc(C(=O)c2c[nH]c3c(-c4ccco4)ncnc23)cc1
MIC (Escherichia coli): > 90 µg/mL
MIC (Staphylococcus aureus): > 32 µg/mL
MIC [2]: > 300 µM

COc1ccc(Cc2cn(C)c3c(-c4ccco4)ncnc23)cc1
MIC (Escherichia coli): > 90 µg/mL
MIC (Staphylococcus aureus): > 32 µg/mL
MIC [2]: 97 µM (≈ 31 µg/mL)

COc1ccc(Cn2cnc3c(-c4cccs4)nc(Cl)nc32)cc1
MIC [3]: 0.78 µg/mL (≈ 2.19 µM)

COc1ccc(Cn2cnc3c(-c4ccco4)ncnc32)cc1
EC50 (Vero): > 206 µM
MIC [3]: 1.65 µg/mL (≈ 5.39 µM)
Selectivity Index [1]: >98
MIC [2]: 2.1 µM (≈ 0.643 µg/mL)

COc1ccc(Cn2cnc3c(-c4ccco4)nc(Cl)nc32)cc1
EC50 (Vero): > 117 µM
MIC [3]: 0.39 µg/mL (≈ 1.14 µM)
Selectivity Index [1]: >325
MIC [2]: 0.36 µM (≈ 0.123 µg/mL)

CO[C@H]1/C=C/O[C@@]2(C)Oc3c(C)c(O)c4c(O)c(c(/C=N/N5CCN(C)CC5)c(O)c4c3C2=O)NC(=O)/C(C)=C\C=C\[C@H](C)[C@H](O)[C@@H](C)[C@@H](O)[C@@H](C)[C@H](OC(C)=O)[C@@H]1C [RIFAMPIN]
MIC [3]: 0.25 µg/mL (≈ 0.304 µM)
